# Source: article PMC3608840 (Journal of biomolecular screening, 2012)
# Columns and labels:
# [1] = biological target: T1, mPAP (Mus musculus, UniProt Q8CE08); assay: 5′-AMP hydrolysis; format: biochemical; conditions: for Normalized inhibition of mPAP, 5′-AMP hydrolysis (in words): compound at 100 μM
# T1 sequence (Q8CE08 32-381): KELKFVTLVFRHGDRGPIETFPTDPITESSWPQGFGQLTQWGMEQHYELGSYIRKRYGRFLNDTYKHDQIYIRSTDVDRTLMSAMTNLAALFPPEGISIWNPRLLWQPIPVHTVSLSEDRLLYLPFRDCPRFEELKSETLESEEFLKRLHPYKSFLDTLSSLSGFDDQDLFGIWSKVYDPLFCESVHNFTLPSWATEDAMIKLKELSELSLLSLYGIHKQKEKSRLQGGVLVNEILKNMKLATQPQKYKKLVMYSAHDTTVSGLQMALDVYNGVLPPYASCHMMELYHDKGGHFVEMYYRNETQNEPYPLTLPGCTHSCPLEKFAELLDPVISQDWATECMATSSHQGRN
# [2] = test system: ALP; assay: 5′-AMP hydrolysis; format: biochemical, bovine; conditions: for ALP 5′-AMP Hydrolysis IC50: 100 μM AMP
# [3] = biological target: T2, hPAP (Homo sapiens, UniProt P15309); assay: 5′-AMP hydrolysis; format: biochemical
# T2 sequence (P15309 33-386): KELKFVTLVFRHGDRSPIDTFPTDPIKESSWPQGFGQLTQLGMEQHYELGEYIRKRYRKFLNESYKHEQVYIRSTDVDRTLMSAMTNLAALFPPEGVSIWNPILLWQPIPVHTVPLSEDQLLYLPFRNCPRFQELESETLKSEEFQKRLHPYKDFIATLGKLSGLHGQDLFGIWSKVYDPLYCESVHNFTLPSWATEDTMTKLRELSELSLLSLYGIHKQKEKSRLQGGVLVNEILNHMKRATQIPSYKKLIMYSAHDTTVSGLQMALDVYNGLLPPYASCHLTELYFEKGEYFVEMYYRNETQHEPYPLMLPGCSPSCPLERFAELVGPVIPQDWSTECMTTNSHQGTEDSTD
# [4] = test system: ALP; assay: Fluorogenic; format: biochemical, bovine; conditions: for ALP Fluorogenic Assay IC50: DiFMUP substrate, pH 8.0
# In short: (§1)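 Bovine ALP (5 pM final; 50 mM Tris-HCl pH 8.0) or potato acid phosphatase (1.5 nM final; 50 mM sodium acetate pH 5.3), each buffer with 0.01% Tween-20, or human PTP-1B. 12-point in-plate compound series, 15 min room-temperature preincubation with enzyme, then 100 μM DiFMUP final. Fluorescence (ex 340/em 450 nm) read each min for 3 min. Change normalized to enzyme and no-enzyme controls, sigmoidal dose-response fit.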
# [5] = test system: transmembrane PAP; assay: Cell-based calcium mobilization assay of AMP hydrolysis by transmembrane PAP; conditions: HEK293 cells expressing hA2B + Gαq-s5 + transmembrane PAP, 1 mM AMP
# [6] = biological target: T1, mPAP; assay: Fluorogenic; format: biochemical
# [7] = biological target: T3, PTP (Homo sapiens, UniProt P18031); assay: Fluorogenic assay, Protein Tyrosine Phosphatase-1B; format: biochemical; conditions: data not shown
# T3 sequence (P18031 1-435): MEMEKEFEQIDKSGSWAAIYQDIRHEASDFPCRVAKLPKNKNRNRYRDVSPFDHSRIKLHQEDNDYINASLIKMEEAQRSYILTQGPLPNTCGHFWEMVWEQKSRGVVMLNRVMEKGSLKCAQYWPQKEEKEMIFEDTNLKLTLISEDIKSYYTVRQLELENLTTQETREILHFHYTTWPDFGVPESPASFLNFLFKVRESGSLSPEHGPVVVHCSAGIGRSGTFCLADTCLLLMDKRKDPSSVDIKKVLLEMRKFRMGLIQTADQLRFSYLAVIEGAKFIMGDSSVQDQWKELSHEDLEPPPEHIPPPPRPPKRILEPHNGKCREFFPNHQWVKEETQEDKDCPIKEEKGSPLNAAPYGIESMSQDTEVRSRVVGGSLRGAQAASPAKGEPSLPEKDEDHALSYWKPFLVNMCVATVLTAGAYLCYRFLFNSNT
# In short: as §1
# [8] = test system: pAP; assay: Fluorogenic; format: biochemical, potato
# In short: as §1
# [9] = biological target: T2, hPAP; assay: Fluorogenic; format: biochemical
# [10] = test system: HEK293 cells; assay: Cell killing in the cell-based calcium mobilization assay
# [11] = biological target: T4, A2B adenosine receptor (Homo sapiens, UniProt P29275); assay: A2B receptor activation by adenosine in calcium mobilization assay; format: cell-based; conditions: BABPA 5 μM, pCPT-cAMP 100 μM; 1 mM adenosine as ligand
# T4 sequence (P29275 1-332): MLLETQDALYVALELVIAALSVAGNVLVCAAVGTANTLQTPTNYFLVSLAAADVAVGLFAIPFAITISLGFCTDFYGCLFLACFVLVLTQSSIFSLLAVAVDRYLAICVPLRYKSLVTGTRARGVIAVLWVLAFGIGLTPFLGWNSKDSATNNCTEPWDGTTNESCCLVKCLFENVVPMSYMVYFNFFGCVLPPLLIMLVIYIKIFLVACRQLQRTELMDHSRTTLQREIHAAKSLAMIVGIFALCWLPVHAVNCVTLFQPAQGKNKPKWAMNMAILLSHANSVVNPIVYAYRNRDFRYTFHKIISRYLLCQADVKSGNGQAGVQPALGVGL
# [12] = test system: equilibrative nucleoside transporter 1 (ENT1); conditions: cited from earlier work
# [13] = read-out: hPAP 5′-AMP Hydrolysis IC50, 400 μM AMP, pH 7.0
# [14] = read-out: hPAP Fluorogenic Assay IC50, DiFMUP substrate, pH 7.0
smiles,measurement,setting,value
O=C([O-])[C@H](O)[C@@H](O)C(=O)[O-].[Na+].[Na+] [L-(+)-tartrate],"Inhibition of mPAP, 5′-AMP hydrolysis (in words)",[1]; 10 mM,inhibited
same,"Inhibition of ALP, 5′-AMP hydrolysis (in words)",[2]; 10 mM,did not inhibit
same,"Inhibition of hPAP, 5′-AMP hydrolysis (in words)",[3]; 10 mM,inhibited
"CCCOc1ccc2ccccc2c1/C=C/c1nc(O)c([N+](=O)[O-])c(=O)[nH]1 [Compound 49, 6-hydroxy-5-nitro-2-[(E)-2-(2-propoxy-naphthalen-1-yl)-vinyl]-3H-pyrimidin-4-one]",IC50,[1],42.9 µM
same,"Inhibition of ALP, 5′-AMP hydrolysis (in words)",[2]; compound at 100 μM,did not inhibit
same,IC50,[3],2.9 µM
"Nc1nc2c(nc(Sc3ccc(Cl)cc3)n2[C@@H]2O[C@@H]3COP(=O)(O)O[C@H]3[C@H]2O)c(=O)[nH]1 [pCPT-cGMP, 8-(4-chlorophenylthio) cGMP]","Inhibition of ALP, fluorogenic substrate (in words)",[4],Neither pCPT-cAMP nor pCPT-cGMP inhibited
same,Inhibition of hydrolysis of AMP to adenosine by transmembrane PAP (in words),[5],inhibited
same,Inhibition of mouse secretory PAP in vitro using AMP as substrate (in words),[1]; pH 7.0,inhibited
same,IC50,"[6]; read-out: IC50 mouse secretory PAP, fluorogenic substrate",49.7 µM
same,Inhibition of human secretory PAP in vitro using AMP as substrate (in words),[3]; pH 7.0,inhibited
same,"Inhibition of PTP, fluorogenic substrate (in words)",[7],Neither pCPT-cAMP nor pCPT-cGMP inhibited
same,"Inhibition of pAP, fluorogenic substrate (in words)",[8],Neither pCPT-cAMP nor pCPT-cGMP inhibited
same,IC50,"[9]; read-out: IC50 human secretory PAP, fluorogenic substrate",31.1 µM
"Clc1ccc(C(c2ccc(Cl)cc2)n2cc[n+](CC(OCc3ccc(Cl)cc3Cl)c3ccc(Cl)cc3Cl)c2)cc1 (stereo not shown) [compound 29, Calmidazolium chloride]",ALP Fluorogenic Assay IC50,[4],Inactive
same,IC50,[1],11.6 µM
same,ALP 5′-AMP Hydrolysis IC50,[2],Inactive
same,IC50,[6],39.8 µM
same,IC50,[3],1.48 µM
same,Cell killing (in words),[10],killed the cells
same,pAP Fluorogenic Assay IC50,"[8]; DiFMUP substrate, pH 5.3",Inactive
same,IC50,[9],44.7 µM
"O=C(O)c1nn(Cc2ccc(Cl)cc2Cl)c2ccccc12 [compound 9, Lonidamine]",ALP Fluorogenic Assay IC50,[4],Inactive
same,IC50,[1],31.1 µM
same,ALP 5′-AMP Hydrolysis IC50,[2],Inactive
same,mPAP Fluorogenic Assay IC50,"[6]; DiFMUP substrate, pH 7.0",Inactive
same,IC50,[3],15.5 µM
same,Cell killing (in words),[10],killed the cells
same,pAP Fluorogenic Assay IC50,"[8]; DiFMUP substrate, pH 5.3",Inactive
same,IC50,[9],50.1 µM
"COc1ccc2c(c1)c(CC(=O)O)c(C)n2Cc1ccc(Cl)cc1 [compound 17, 1-(4-Chlorobenzyl)-5-methoxy-2-methylindole-3-acetic acid]",ALP Fluorogenic Assay IC50,[4],Inactive
same,mPAP 5′-AMP Hydrolysis IC50,"[1]; 1 mM AMP, pH 7.0",Inactive
same,"Normalized inhibition of mPAP, 5′-AMP hydrolysis (in words)",[1],did not inhibit
same,ALP 5′-AMP Hydrolysis IC50,[2],Inactive
same,mPAP Fluorogenic Assay IC50,"[6]; DiFMUP substrate, pH 7.0",Inactive
same,IC50,[3]; [13],46.3 µM
same,pAP Fluorogenic Assay IC50,"[8]; DiFMUP substrate, pH 5.3",Inactive
same,IC50,[9]; [14],39.8 µM
"Nc1ncnc2c1nc(Sc1ccc(Cl)cc1)n2C1OC2COP(=O)(O)O[C@H]2C1O (stereo in doubt) [compound 21, 8-(4-Chlorophenylthio)-cAMP sodium]","Inhibition of ALP, fluorogenic substrate (in words)",[4],Neither pCPT-cAMP nor pCPT-cGMP inhibited
same,ALP Fluorogenic Assay IC50,[4],Inactive
same,Inhibition of hydrolysis of AMP to adenosine by transmembrane PAP (in words),[5],dose-dependently inhibited
same,Block of A2B receptor activation by adenosine (in words),[11],did not block
same,IC50,"[1]; read-out: mPAP 5′-AMP Hydrolysis IC50, 1 mM AMP, pH 7.0",20.2 µM
same,ALP 5′-AMP Hydrolysis IC50,[2],Inactive
same,Block of ENT1 (in words),[12],blocked
same,IC50,"[6]; read-out: mPAP Fluorogenic Assay IC50, DiFMUP substrate, pH 7.0",35.5 µM
same,IC50,[3]; [13],5.66 µM
same,"Inhibition of PTP, fluorogenic substrate (in words)",[7],Neither pCPT-cAMP nor pCPT-cGMP inhibited
same,"Inhibition of pAP, fluorogenic substrate (in words)",[8],Neither pCPT-cAMP nor pCPT-cGMP inhibited
same,pAP Fluorogenic Assay IC50,"[8]; DiFMUP substrate, pH 5.3",Inactive
same,IC50,[9]; [14],39.8 µM
"O=c1c(O)c(-c2cc(O)c(O)c(O)c2)oc2cc(O)cc(O)c12 [compound 97, Myricetin]",ALP Fluorogenic Assay IC50,[4],Inactive
same,ALP 5′-AMP Hydrolysis IC50,[2],Inactive
same,IC50,[3],26.5 µM
same,pAP Fluorogenic Assay IC50,"[8]; DiFMUP substrate, pH 5.3",Inactive
same,IC50,[9],44.7 µM
"CCCCCCC(C)(C)c1ccc([C@@H]2C[C@H](O)CC[C@H]2CCCO)c(O)c1 [compound 96, CP-55940]",ALP Fluorogenic Assay IC50,[4],Inactive
same,mPAP 5′-AMP Hydrolysis IC50,"[1]; 1 mM AMP, pH 7.0",Inactive
same,"Normalized inhibition of mPAP, 5′-AMP hydrolysis (in words)",[1],did not inhibit
same,ALP 5′-AMP Hydrolysis IC50,[2],Inactive
same,IC50,[6],15.8 µM
same,hPAP 5′-AMP Hydrolysis IC50,"[3]; 400 μM AMP, pH 7.0",Inactive
same,IC50,"[8]; read-out: pAP Fluorogenic Assay IC50, DiFMUP substrate, pH 5.3",39.8 µM
same,IC50,[9],31.6 µM
"O=c1c(O)c(-c2ccc(O)c(O)c2)oc2cc(O)cc(O)c12 [compound 70, Quercetin]",ALP Fluorogenic Assay IC50,[4],Inactive
same,mPAP 5′-AMP Hydrolysis IC50,"[1]; 1 mM AMP, pH 7.0",Inactive
same,"Normalized inhibition of mPAP, 5′-AMP hydrolysis (in words)",[1],did not inhibit
same,ALP 5′-AMP Hydrolysis IC50,[2],Inactive
same,mPAP Fluorogenic Assay IC50,"[6]; DiFMUP substrate, pH 7.0",Inactive
same,hPAP 5′-AMP Hydrolysis IC50,"[3]; 400 μM AMP, pH 7.0",Inactive
same,pAP Fluorogenic Assay IC50,"[8]; DiFMUP substrate, pH 5.3",Inactive
same,IC50,[9],31.6 µM
"CCn1cc(C(=O)O)c(=O)c2ccc(C)nc21 [compound 77, Nalidixic acid sodium]",ALP Fluorogenic Assay IC50,[4],Inactive
same,IC50,[1],20.6 µM
same,ALP 5′-AMP Hydrolysis IC50,[2],Inactive
same,IC50,[6],2.8 µM
same,IC50,[3],20.5 µM
same,pAP Fluorogenic Assay IC50,"[8]; DiFMUP substrate, pH 5.3",Inactive
same,IC50,[9],28.2 µM
